Screening results as filed in PubChem BioAssay.
HTR5A inv ag – counter-screen for OPRM1-OPRD1 inverse agonists: human HTR5A inverse agonism. P47898. HTR5A cell line, luminescence. inhibition, % at 9.3 µM. 340,000 compounds, 0.083% hits. AID 504634; in the data active means inhibition mostly above about 23%, no sharp cut-off; inactive means mostly below about 18%
Target sequence (P47898 whole entry, looked up): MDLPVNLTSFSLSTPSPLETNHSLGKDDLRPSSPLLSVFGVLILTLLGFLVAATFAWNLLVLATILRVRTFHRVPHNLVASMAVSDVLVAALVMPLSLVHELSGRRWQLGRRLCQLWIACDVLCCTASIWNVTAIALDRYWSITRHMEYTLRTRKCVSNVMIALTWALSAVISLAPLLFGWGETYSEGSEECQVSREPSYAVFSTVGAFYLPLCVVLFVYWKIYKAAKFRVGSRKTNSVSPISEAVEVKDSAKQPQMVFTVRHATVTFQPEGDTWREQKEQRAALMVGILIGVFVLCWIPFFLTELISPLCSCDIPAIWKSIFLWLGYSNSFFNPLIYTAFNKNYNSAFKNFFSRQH
MC4R barr agon – human MC4R agonism via beta-arrestin; activation, % at 8.9 µM; 360,000 compounds, 0.98% hits; U2OS MC4R beta-arrestin complementation, luminescence; percent of melanotan II response, DMSO zero; P32245;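 active means activation above a per-plate cutoff, the mean activation of sample wells on that plate plus 3 SD, cut at about 8% in these data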
MOR-DOR inv ag – mu-delta opioid heterodimer inverse agonism; cell-based MOR-DOR heterodimer luminescence; inhibition, % at 9.3 µM; 340,000 compounds, 0.21% hits; AID 504357; in the data active means inhibition above about 22%, passing the limit was not always enough
MOR-DOR ag – OPRM1-OPRD1 heterodimerization agonism; P35372+P41143; cells, luminescence; activation, % at 9.3 µM; 340,000 compounds, 0.3% hits; AID 504326; in the data active means activation above about 18%
MC4R antagonist – antagonists of human melanocortin 4 receptor (MC4R); P32245; MC4R-expressing cells, MTII-stimulated cAMP, LANCE TR-FRET; inhibition, % at 6.5 µM; 360,000 compounds, 0.48% hits;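 active means inhibition above its plate's cutoff, the mean of tested wells on that plate plus 3 SD, cut at about 29% in these data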
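System: U2OS cells stably expressing human melanocortin 4 receptor (MC4R). Reagent: Melanotan II challenge after compound preincubation. Doses: 6.5 µM. Times: 30-min compound, 1-h challenge, 1-h detection, room temperature. Measured by: TR-FRET with Eu-cAMP and labeled anti-cAMP, 671 nm. Replicates: singlicate.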
HTR5A ag ctr – HTR5A agonism, opioid heterodimer counter-screen; HTR5A agonist assay, luminescence, cell-based; P47898; AID 504692; 340,000 compounds, 0.61% hits; activation, % at 9.3 µM; in the data active means activation mostly above about 9.5%, no sharp cut-off; inactive means mostly below about 7.6%
Large screens that a line does not name were inactive. An excerpt weighted towards active compounds, which were near 2.4% of everything screened.

CC(=O)c1ccc(NC(=O)NC2CCCCCCC2)cc1	none
CC(=O)n1cc(N(C(=O)CCl)c2ccc([N+](=O)[O-])cc2)c2ccccc21	MOR-DOR ag 20, MC4R antagonist 32, HTR5A ag ctr 27
COc1ccc(-c2n[nH]c(C)c2-c2ccc(Cl)cc2)c(O)c1	MC4R barr agon 9.1
CCOC(=O)Nc1nc(-c2ccc(F)cc2F)cs1	none
COC(=O)C1=C(C)NC(=O)/C1=C\c1ccco1	HTR5A ag ctr 11
C/C(=N/NC(=O)CCC(=O)Nc1cccc(Cl)c1)c1ccc(C)cc1	none
COc1ccc(C=NNc2nc3ccccc3s2)cc1	MC4R barr agon 9.1
CC(c1ccccc1)C1CC(=O)N(c2ccc([N+](=O)[O-])cc2)C1=O (stereo not drawn)	none
COc1cc(NC(=O)c2ccccc2)c(OC)cc1NC(=O)Cc1ccc(C)cc1	HTR5A ag ctr 9.6
Cc1cc(C)c(C)c(OCCCN(C)C)c1	none
CC1CCC2(CC1)OCC1(CCC3(COC4(CCC(C)CC4)OC3)C1=O)CO2 (stereo not drawn)	MC4R barr agon 9.2
CC(C)c1ccc(O)c(NC(=S)NC(=O)c2ccc3c(c2)OCO3)c1	MC4R barr agon 11
CC(=O)N1N=C(c2cccs2)CC1c1cccc([N+](=O)[O-])c1 (stereo not drawn)	HTR5A inv ag 32.6, MOR-DOR inv ag 38.2
CCOc1cc(C(c2c(C)[nH][nH]c2=O)c2c(C)[nH][nH]c2=O)ccc1OC(=O)c1cccc([N+](=O)[O-])c1	none
C=CCNC(=S)N1CCN(S(=O)(=O)c2ccc(C)cc2)CC1	HTR5A ag ctr 12.4
CSc1ccccc1NC(=O)COC(=O)CCC(=O)c1ccc(F)cc1	HTR5A ag ctr 8.4
COc1cc2[nH]c3c(Cl)ncnc3c2cc1OC	none
O=C(c1ccc(S(=O)(=O)N2CCCCCC2)cc1)N(c1ccccn1)C1CCCCC1	none
CCN(Cc1ccccc1)S(=O)(=O)c1ccc(S(=O)(=O)N2CCN(C)CC2)cc1	none
CC(=O)n1cc(N(C(=O)CCl)c2ccccc2)c2ccccc21	MC4R barr agon 17, MOR-DOR ag 65, HTR5A ag ctr 57
COc1ccc(C(C(=O)NC2CCCC2)N(C(=O)c2snc(C(N)=O)c2N)c2cccc(O)c2)cc1 (stereo not drawn)	none
CC(=O)c1nc(N2C(=O)CC(Cc3ccccc3)C2=O)sc1C (stereo not drawn)	none
Cc1ccc(Oc2nc(-c3ccccc3)ncc2S(C)(=O)=O)cc1	MC4R barr agon 8.4
COc1ccc(N=C2SC(CC(=O)Nc3ccccc3)C(=O)N2Cc2ccco2)cc1 (stereo not drawn)	MC4R barr agon 8.3
COc1ccc(CCNC(=O)c2sc3cc(C)ccc3c2Cl)cc1	MC4R barr agon 9.4
Cc1c(Cl)cccc1NC(=O)c1cccc(NC(=O)CCC(=O)O)c1	HTR5A ag ctr 12
O=C(Cn1c2[n+](c3ccc(C(F)(F)F)cc31)CCCCC2)Nc1ccc(Br)cc1	MC4R antagonist 30 (no result: HTR5A inv ag, MOR-DOR inv ag, MOR-DOR ag, HTR5A ag ctr)
O=C(Cc1nc2ccccc2[nH]1)c1ccc(Br)cc1	none
CC1CN(N=Cc2ccc([N+](=O)[O-])o2)C(=N)O1 (stereo not drawn)	HTR5A ag ctr 8.2
O=C(CN(C1CCCCC1)S(=O)(=O)c1ccc(Cl)cc1)NCc1cccnc1	HTR5A ag ctr 13.3
O=C(COc1ccc2oc(-c3ccccc3)cc(=O)c2c1)Nc1ccccc1	HTR5A ag ctr 12.2
COc1ccc(OC(=O)COc2ccccc2C)cc1	none (no result: HTR5A inv ag, MOR-DOR inv ag, MOR-DOR ag, HTR5A ag ctr)
COCc1ccc2oc(C(=O)O)cc2c1	none
CCOC(=O)C1(CCCc2ccccc2)CCN(C2CCSCC2)CC1	MC4R barr agon 9.2
CCCCOC(=O)Nc1ccc(N2CCCCC2)cc1	HTR5A ag ctr 9.6
CC(C)c1nc(SCC(=O)NC2CCCCC2)c2ccccc2n1	none
CCOC(=O)CNC(=O)CSc1nc2nc(C)c(Br)cc2[nH]1	HTR5A ag ctr 13
Nc1nc(SCc2ccc(Cl)cc2Cl)nc2nc3c(cc12)CCCC3	none
CC[N+]1(CC(O)COC2CC(C)CC(C)(C)C2)CCOCC1 (stereo not drawn)	none
O=S(=O)(c1ccccc1)N1CCN(Cc2ccc(Cl)cc2)CC1	none
Oc1[nH]c2ccccc2c1N=Nc1ccccc1	none
CCOc1ccccc1N1CCN(C(=O)c2cc(-c3cccnc3)nc3c(Cl)cccc23)CC1	none
Cc1ccc(C(=O)N/C(=C\c2ccc(-c3cccc([N+](=O)[O-])c3)o2)C(=O)NCCCN(C)C)cc1	none
Cc1ccc(-n2nnc3c(=O)oc4ccccc4c32)cc1	MC4R antagonist 46
CCN1CCN(Cc2ccc(NC(=O)c3cc(NC(=O)c4cnn(-c5ccccc5)c4N)cc(OC)c3)cc2C(F)(F)F)CC1	HTR5A ag ctr 12.5
O=C(/C=C/c1cccc([N+](=O)[O-])c1)OCC(=O)N1CCCCC1	none (no result: HTR5A inv ag, MOR-DOR inv ag, MOR-DOR ag, HTR5A ag ctr)
COc1ccc(CCNC(=O)Cc2cc(OCc3ccccc3)c(OC)cc2[N+](=O)[O-])cc1OC	none
O=C1C2=C(c3ccccc31)[N+](=O)[C@@H]1CCCC[C@@H]1N2[O-]	MOR-DOR inv ag 46
O=C(NCCc1c[nH]c2ccccc12)C(=O)NCC(c1ccco1)N1CCN(c2ccccc2)CC1 (stereo not drawn)	none
CC(C)CC(C(=O)OCC(=O)N1CCN(c2ccccc2)CC1)N1C(=O)c2ccccc2C1=O (stereo not drawn)	none
CC1(C(=O)NC(=S)NNC(=O)c2ccncc2)CCCCC1	HTR5A inv ag 32, MOR-DOR inv ag 36
CN(CCO)c1cc(N(C)CCO)c([N+](=O)[O-])cc1[N+](=O)[O-]	HTR5A ag ctr 11.7
CCOC(=O)C1CCCN(C(=O)c2ccncc2)CC1 (stereo not drawn)	none (no result: HTR5A inv ag, MOR-DOR inv ag, MOR-DOR ag, HTR5A ag ctr)
NC(=S)Nc1cccc(-c2n[nH]c(=S)o2)c1	none
CN(C)c1nc(SCCOC(=O)Nc2ccccc2)nc(N(C)C)n1	HTR5A ag ctr 8.8
CC(=O)N/C(=C\c1ccccc1)C(=O)OCc1cccc(S(=O)(=O)N(C)C)c1	HTR5A ag ctr 9.4
Cn1cc(/C=C(\NC(=O)c2ccccc2Cl)C(=O)N2CCOCC2)c2ccccc21	none
CCn1nc(C(=O)OCC(=O)N2CCc3ccccc32)c2ccccc2c1=O	HTR5A ag ctr 14
Cc1ccc(-c2cc(C(=O)Nc3cccnc3)c3ccccc3n2)s1	HTR5A ag ctr 10
O=C(Nc1ccc(Cl)c(Cl)c1)c1ccncc1	none
COc1cccc(-c2csc(N3CCN(CC(=O)NNC(=O)c4ccc(Cl)cc4)CC3)n2)c1	MC4R barr agon 8.8
CCn1c(NCc2ccccn2)nc2c1c(=O)n(C)c(=O)n2C	HTR5A ag ctr 14
O=C(c1ccccc1)c1cccc(NC(=O)c2ccc(Br)o2)c1	none
